Measured values: ChEMBL document CHEMBL1148632, “Discovery of a novel family of SARS-CoV protease inhibitors by virtual screening and 3D-QSAR studies” (J Med Chem, 2006)

Target: Replicase polyprotein 1a (Severe acute respiratory syndrome-related coronavirus, UniProt P0C6U8)
Experiment: Inhibition of SARS coronavirus 3C-like protease
How it was run: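 Recombinant SARS-CoV 3CLpro (pET32Xa/LIC construct) at 50 nM with 6 µM fluorogenic peptide Dabcyl-KTSAVLQ-SGFRKME-Edans in 20 mM Bis-Tris pH 7.0 at 25 °C. Cleavage read as fluorescence increase (ex 355, em 538 nm). Initial velocities plotted against inhibitor concentration; IC50 fitted with A[I] = A[0]×(1 − [I]/([I]+IC50)).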

Structure (SMILES) | IC50 (read-out: IC50) | IC50 (read-out: -Log IC50 (converted))
Cc1cc(O)nc(SCC(=O)Nc2cc(Cl)ccc2Oc2ccccc2)n1 | 100 µM | –
Cc1nc(SCC(=O)Nc2ccc([N+](=O)[O-])cc2)nc(O)c1C | > 1000 µM | > 1000 µM
CSc1sc(-c2nc(C)cs2)c(C)c1-c1ccnc(SCC(=O)Nc2ccc(Cl)cc2)n1 | 11 µM | –
O=C(CSc1nccc(-c2csc(-c3ccccc3)n2)n1)Nc1cc(Cl)cc(Cl)c1 | 3 µM | –
O=C(CSc1nccc(-c2cc(-c3ccccc3Cl)no2)n1)Nc1ccc(Cl)cc1 | 15 µM | –
CCOc1ccc(N2C(=O)CC(Sc3nc(C)cc(C)n3)C2=O)cc1 (centres undefined) | 300 µM | –
COc1cccc(-c2nc(SCC(=O)Nc3ccc([N+](=O)[O-])cc3)[nH]c(=O)c2C#N)c1 | 300 µM | –
CCOC(=O)c1cnc(SCC(=O)Nc2ccc([N+](=O)[O-])cc2)nc1N | 250 µM | –
Cc1cc(O)nc(SCC(=O)Nc2ccc(Oc3ccc(Cl)cc3)cc2)n1 | 200 µM | –
COc1ccc(-c2ccnc(SCC(=O)Nc3ccc(C(C)C)cc3)n2)cc1 | 400 µM | –
CCC(Sc1nc(O)c(C#N)c(-c2cccc(OC)c2)n1)C(=O)Nc1ccc(C(C)=O)cc1 (centres undefined) | 60 µM | –
O=C(CSc1nccc(-c2cc(-c3ccc(Cl)cc3Cl)no2)n1)Nc1ccc(C(F)(F)F)cc1 | 15 µM | –
COc1cccc(-c2nc(SCC(=O)Nc3ccc(C(C)=O)cc3)[nH]c(=O)c2C#N)c1 | 60 µM | –
Cc1cc(C(F)(F)F)nc(SCC(=O)Nc2ccc(Cl)cc2F)n1 | 500 µM | –
Cc1nc(-c2nc(-c3ccnc(SCC(=O)Nc4ccc(Cl)cc4)n3)cs2)cs1 | 14 µM | –
CC(C)c1ccc(NC(=O)CSc2nccc(-c3cccs3)n2)cc1 | 40 µM | –
COC(OC)c1cc(O)nc(SCC(=O)Nc2ccc(C(F)(F)F)cc2)n1 | 200 µM | –
CSc1sc(-c2nc(C)cs2)c(C)c1-c1ccnc(SCC(=O)Nc2ccccc2Cl)n1 | 12 µM | –
COc1cccc(-c2nc(SCC(=O)Nc3ccc(S(N)(=O)=O)cc3)[nH]c(=O)c2C#N)c1 | 40 µM | –
CCCCc1ccc(NC(=O)CSc2nc(O)c(C#N)c(C3CCCCC3)n2)c(C)c1 | 200 µM | –
COc1ccc(NC(=O)CSc2nc(O)cc(-c3ccccc3)n2)cc1OC | 45 µM | –
CC(Sc1nc(-c2ccccc2)c(C#N)c(=O)[nH]1)C(=O)Nc1ccc(Cl)cc1 (centres undefined) | 300 µM | –
Cn1nc(-c2ccc(-c3ccnc(SCC(=O)Nc4ccc(Cl)cc4)n3)s2)cc1C(F)(F)F | 10 µM | –
CCCc1cc(O)nc(SCC(=O)Nc2ccc(Cl)cc2)n1 | 30 µM | –
N#Cc1c(-c2ccccc2)nc(SCC(=O)Nc2cccc(C(F)(F)F)c2)[nH]c1=O | 200 µM | –
CC(C)(C)c1ccc(NC(=O)CSc2nc(C3CCCCC3)c(C#N)c(=O)[nH]2)cc1 | 350 µM | –
O=C(CSc1nccc(-c2cc(-c3ccccc3)no2)n1)Nc1ccc(Cl)cc1 | 15 µM | –
CC(C)c1ccc(NC(=O)CSc2nccc(-c3csc(COc4ccccc4Cl)n3)n2)cc1 | 200 µM | –
